# Laboratory results as given in article PMC4876142 (Pharmacology Research & Perspectives, 2016).
# pIC50: −log10 of the molar value. “Also recorded” adds a separate entry of the source.
# What was measured:
# human TRPM3 isoforms = human TRPM3 isoforms (Homo sapiens, UniProt Q9HCF6); assay type: cell-based; conditions: concentration-dependent
# mouse TRPM3α2 (mTRPM3α2) = conditions: read-out: IC50 against mTRPM3α2; ref Klose et al. 2011; cited from earlier work
# human COX-1 / COX-2 = conditions: times potent for COX-1; ref Jett et al. 1999; cited from earlier work
# [1] = tested on: wild-type control HEK293 cells; assay: Whole-cell patch clamp in wild-type control HEK293 cells; assay type: cell-based, human; conditions: 10 and 30 μmol/L Dic; cells without TRPM3s
# Procedure, shortened: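 Untransfected HEK293 cells, whole-cell mode, 2.5–5 MΩ electrodes, 25 ± 1°C. Pipette (mmol/L): Cs-aspartate 110, CsCl 30, MgCl2 1, HEPES 10, EGTA 1, Na2ATP 2, pH 7.2. HEPES-buffered bath at pH 7.4 with 2.2 CaCl2. Ramps from −110 to +90 mV (400 msec) every 10 sec from −10 mV holding. Junction potential corrected, leak uncorrected. Test compound at 10 and 30 μmol/L.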
# human TRPM3-3 = human TRPM3-3 (Homo sapiens, UniProt Q9HCF6); assay type: cell-based; conditions: 100 μmol/L Dic applied during sustained response; Nif 30 μmol/L
# [2] = tested on: human TRPM3s (TRPM3_1325, TRPM3-3, TRPM3-9); assay: Whole-cell patch clamp in HEK-TRPM3s cells; assay type: cell-based
# TRPC6-like channel = conditions: 500 μmol/L; without affecting channel conductance; ref Ilatovskaya et al. 2011; cited from earlier work
# TRPM2 = TRPM2 (Homo sapiens, UniProt O94759); assay: Ca2+ measurement in HEK293 cells transfected with TRPM2; assay type: cell-based
# human TRPM3-S = assay: Whole-cell patch clamp, constitutive spontaneous currents in HEK-TRPM3-S cells; assay type: cell-based; conditions: 10 and 30 μmol/L Dic; absence of PregS
# TRPC5 = conditions: read-out: IC50 for TRPC5; ref Jiang et al. 2012; cited from earlier work
# TRPV4 = TRPV4 (Homo sapiens, UniProt Q9HBA0); assay: Ca2+ measurement in HEK293 cells transfected with TRPV4; assay type: cell-based
# guinea pig ileum = conditions: ref Fujimoto et al. 2006; cited from earlier work
# mouse = conditions: ref Tajino et al. 2007; cited from earlier work
# TRPM8 = assay: Ca2+ measurement in HEK293 cells transfected with TRPM8; assay type: cell-based, human; conditions: 100 μmol/L Dic; Men 100 μmol/L
# [3] = target: endogenous TRPM3 in nIMR-32 cells (Homo sapiens, UniProt Q9HCF6); assay: Ca2+ measurement in differentiated neuronal IMR-32; assay type: cell-based; conditions: 30 μmol/L; some nIMR-32 cells, not non-neuronal IMR-32 cells
# Sequence of endogenous TRPM3 in nIMR-32 cells (Q9HCF6 whole entry): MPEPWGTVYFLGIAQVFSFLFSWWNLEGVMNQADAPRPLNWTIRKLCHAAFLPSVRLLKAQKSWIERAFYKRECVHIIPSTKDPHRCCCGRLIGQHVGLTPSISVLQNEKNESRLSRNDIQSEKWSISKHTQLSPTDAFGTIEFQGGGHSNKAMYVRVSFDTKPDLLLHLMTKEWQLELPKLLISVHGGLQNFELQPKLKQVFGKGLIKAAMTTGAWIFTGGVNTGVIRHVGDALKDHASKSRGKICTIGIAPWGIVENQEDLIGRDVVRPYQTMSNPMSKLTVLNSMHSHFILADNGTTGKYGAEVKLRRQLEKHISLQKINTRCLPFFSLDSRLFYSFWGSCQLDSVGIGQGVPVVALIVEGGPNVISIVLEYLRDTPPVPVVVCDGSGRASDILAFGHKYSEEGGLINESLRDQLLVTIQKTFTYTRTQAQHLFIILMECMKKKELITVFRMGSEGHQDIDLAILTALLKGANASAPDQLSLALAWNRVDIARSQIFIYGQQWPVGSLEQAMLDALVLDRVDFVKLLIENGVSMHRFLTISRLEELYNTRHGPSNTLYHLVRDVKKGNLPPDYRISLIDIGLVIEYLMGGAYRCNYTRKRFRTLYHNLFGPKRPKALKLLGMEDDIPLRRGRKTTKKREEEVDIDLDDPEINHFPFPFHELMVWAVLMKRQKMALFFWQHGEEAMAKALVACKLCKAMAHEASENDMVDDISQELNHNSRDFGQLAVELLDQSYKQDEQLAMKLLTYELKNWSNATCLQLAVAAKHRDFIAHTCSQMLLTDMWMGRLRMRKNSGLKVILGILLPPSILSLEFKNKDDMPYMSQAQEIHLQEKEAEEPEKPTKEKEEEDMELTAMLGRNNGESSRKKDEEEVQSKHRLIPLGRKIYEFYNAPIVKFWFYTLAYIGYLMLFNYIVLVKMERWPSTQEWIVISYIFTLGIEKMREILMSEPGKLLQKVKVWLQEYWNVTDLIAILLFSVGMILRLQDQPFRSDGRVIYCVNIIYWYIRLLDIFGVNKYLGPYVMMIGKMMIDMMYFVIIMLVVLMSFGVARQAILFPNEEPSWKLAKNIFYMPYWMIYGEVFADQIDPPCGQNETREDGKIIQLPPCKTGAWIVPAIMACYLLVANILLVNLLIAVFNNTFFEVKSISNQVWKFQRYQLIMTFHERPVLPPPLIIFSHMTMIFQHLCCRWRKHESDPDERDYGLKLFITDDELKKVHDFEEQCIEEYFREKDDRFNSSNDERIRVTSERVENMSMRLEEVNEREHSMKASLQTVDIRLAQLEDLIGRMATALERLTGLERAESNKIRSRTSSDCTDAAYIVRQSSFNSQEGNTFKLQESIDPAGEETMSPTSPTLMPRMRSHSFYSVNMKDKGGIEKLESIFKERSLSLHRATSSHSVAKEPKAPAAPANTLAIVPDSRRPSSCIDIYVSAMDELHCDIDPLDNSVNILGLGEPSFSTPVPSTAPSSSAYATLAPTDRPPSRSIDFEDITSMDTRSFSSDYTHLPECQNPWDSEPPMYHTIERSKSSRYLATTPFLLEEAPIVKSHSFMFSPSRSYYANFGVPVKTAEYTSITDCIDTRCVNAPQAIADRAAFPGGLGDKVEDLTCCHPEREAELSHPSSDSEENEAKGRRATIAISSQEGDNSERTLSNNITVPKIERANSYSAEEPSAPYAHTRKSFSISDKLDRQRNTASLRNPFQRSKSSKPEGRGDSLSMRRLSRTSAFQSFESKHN
# Sequence of human TRPM3 isoforms (Q9HCF6 whole entry, canonical isoform): as the sequence (Q9HCF6 whole entry) above
# Sequence of TRPV4 (Q9HBA0 whole entry): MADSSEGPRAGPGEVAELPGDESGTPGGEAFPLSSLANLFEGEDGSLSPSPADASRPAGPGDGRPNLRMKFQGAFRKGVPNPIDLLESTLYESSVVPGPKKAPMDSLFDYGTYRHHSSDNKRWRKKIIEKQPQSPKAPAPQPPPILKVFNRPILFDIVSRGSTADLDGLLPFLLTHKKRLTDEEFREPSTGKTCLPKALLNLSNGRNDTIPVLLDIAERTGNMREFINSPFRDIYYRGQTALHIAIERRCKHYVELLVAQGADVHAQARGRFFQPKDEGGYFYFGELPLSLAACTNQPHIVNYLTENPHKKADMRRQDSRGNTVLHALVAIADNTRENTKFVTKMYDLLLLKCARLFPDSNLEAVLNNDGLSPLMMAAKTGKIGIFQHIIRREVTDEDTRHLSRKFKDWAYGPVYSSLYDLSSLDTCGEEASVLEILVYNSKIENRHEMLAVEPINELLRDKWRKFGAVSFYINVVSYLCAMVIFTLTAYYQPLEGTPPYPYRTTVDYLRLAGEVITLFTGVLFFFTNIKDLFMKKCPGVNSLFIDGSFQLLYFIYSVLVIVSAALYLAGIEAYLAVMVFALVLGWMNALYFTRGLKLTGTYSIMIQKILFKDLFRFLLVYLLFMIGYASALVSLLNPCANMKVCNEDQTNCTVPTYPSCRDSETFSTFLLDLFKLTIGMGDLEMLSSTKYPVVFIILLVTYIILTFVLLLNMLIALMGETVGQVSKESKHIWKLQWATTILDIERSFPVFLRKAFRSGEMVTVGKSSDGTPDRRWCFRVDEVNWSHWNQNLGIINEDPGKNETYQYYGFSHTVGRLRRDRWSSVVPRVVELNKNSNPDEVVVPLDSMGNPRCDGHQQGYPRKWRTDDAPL
# Sequence of TRPM2 (O94759 whole entry): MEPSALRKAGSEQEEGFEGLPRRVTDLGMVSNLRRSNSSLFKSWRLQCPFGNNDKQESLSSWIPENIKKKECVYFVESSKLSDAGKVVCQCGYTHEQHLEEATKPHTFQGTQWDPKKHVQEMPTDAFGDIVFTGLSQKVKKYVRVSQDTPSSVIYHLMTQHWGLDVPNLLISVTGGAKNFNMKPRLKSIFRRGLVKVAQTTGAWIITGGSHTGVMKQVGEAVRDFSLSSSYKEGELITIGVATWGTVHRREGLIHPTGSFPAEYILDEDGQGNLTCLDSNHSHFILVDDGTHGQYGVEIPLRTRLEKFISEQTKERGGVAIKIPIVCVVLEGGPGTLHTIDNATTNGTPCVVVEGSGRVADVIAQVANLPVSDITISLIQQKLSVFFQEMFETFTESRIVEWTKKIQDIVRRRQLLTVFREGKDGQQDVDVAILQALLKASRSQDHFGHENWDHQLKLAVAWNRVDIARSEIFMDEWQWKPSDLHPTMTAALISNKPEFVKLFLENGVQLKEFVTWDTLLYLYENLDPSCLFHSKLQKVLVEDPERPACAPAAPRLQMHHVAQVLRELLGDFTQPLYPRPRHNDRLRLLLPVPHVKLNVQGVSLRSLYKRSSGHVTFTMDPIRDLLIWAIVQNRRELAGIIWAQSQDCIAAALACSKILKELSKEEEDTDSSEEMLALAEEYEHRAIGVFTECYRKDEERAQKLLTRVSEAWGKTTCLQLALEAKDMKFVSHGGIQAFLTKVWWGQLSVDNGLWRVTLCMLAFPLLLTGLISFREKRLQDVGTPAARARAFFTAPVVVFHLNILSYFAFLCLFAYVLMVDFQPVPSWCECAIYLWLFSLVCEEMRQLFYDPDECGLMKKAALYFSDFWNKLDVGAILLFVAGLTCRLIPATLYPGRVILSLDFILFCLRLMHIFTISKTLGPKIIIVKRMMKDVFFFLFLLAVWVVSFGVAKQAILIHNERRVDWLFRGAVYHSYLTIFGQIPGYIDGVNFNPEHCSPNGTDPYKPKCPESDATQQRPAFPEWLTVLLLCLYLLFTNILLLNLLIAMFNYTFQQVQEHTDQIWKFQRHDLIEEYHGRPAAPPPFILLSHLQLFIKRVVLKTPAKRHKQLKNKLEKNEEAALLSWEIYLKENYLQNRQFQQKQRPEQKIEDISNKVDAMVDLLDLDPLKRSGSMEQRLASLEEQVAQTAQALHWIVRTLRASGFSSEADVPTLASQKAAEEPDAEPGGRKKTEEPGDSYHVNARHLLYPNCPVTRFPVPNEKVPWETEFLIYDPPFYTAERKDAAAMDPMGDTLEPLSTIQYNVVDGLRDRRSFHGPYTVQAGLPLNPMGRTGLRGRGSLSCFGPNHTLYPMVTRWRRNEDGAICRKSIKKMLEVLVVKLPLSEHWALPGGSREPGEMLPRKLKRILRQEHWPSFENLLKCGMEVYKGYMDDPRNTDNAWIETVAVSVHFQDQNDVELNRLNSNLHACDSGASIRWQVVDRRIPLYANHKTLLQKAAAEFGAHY
compound,measurement,setting,value
"COC(=O)C1=C(C)NC(C)=C(C(=O)OC)C1c1ccccc1[N+](=O)[O-] [Nif, nifedipine]",agonist effect on intracellular Ca2+ concentration,human TRPM3 isoforms,induced Ca^2+ response
Cc1cccc(Nc2ccccc2C(=O)O)c1C [mefenamic acid],pIC50,mouse TRPM3α2 (mTRPM3α2),5.18
"COc1ccc2c(c1)c(CC(=O)O)c(C)n2C(=O)c1ccc(Cl)cc1 [Ind, indomethacin]",preference to inhibit COX-1 than COX-2,human COX-1 / COX-2,25 times
"O=C(O)Cc1ccccc1Nc1c(Cl)cccc1Cl [Dic, diclofenac]",effect on small basal currents evoked by ramp voltage commands,[1],did not affect
same,Nif-evoked sustained Ca2+ response versus PregS response,human TRPM3-3,clearly resistant
same,reversibility of current inhibition after withdrawal,"[2]; 10 and 30 μmol/L Dic, 30 μmol/L PregS",immediately reversed
same,effect on PregS-evoked inward and outward currents,"[2]; 10 and 30 μmol/L Dic, 30 μmol/L PregS, whole-cell",inhibited
same,voltage dependence of inhibition,[2]; comparison between -80 mV and +80 mV,voltage‐independent
same,effect on TRPC6-like channel activity,TRPC6-like channel,decreased
same,pIC50,TRPM2,< 4.00
same,effect on H2O2-induced Ca2+ response,"TRPM2; 100 μmol/L Dic, H2O2 1 mmol/L",failed to inhibit
same,effect on constitutive spontaneously active TRPM3-S currents,human TRPM3-S,substantially inhibited; also recorded: significantly inhibited
same,pIC50,TRPC5,3.77
same,pIC50,TRPV4,< 4.00
same,effect on GSK-induced Ca2+ response,"TRPV4; 100 μmol/L Dic, GSK 3 nmol/L",failed to inhibit
same,effect on capsaicin-induced ileum relaxation,guinea pig ileum,no effects
same,effect on Men-evoked hyperthermia,mouse,no effects
same,preference to inhibit COX-1 than COX-2,human COX-1 / COX-2,1.6 times
same,effect on Men-induced Ca2+ response,TRPM8,failed to inhibit; also recorded: resistant
same,effect on Nif-induced TRPM3-dependent Ca2+ responses,human TRPM3 isoforms; 30 μmol/L Nif,significantly inhibited
pregnenolone sulfate [PregS],agonist Ca2+ response in nIMR-32 cells,[3],evoked a Ca^2+ response
same,agonist effect on intracellular Ca2+ concentration,human TRPM3 isoforms,induced elevation
